In ChEMBL document CHEMBL1156168, “Eastern extension of azoles as non-nucleoside inhibitors of HIV-1 reverse transcriptase; cyano group alternatives” (Bioorg Med Chem Lett, 2010):

Columns and labels:
MT2 [1] = assay: (§1) Cytotoxicity against human MT2 cells by MTT assay; format: cell-based; settings: mt2
[2] = tested on: Human immunodeficiency virus 1; assay: Antiviral activity against HIV1 3B infected in human MT2 cells assessed as inhibition of virus replication by MTT assay; format: functional, organism-based; settings: Human immunodeficiency virus 1, 3B
Procedure, shortened: (§2)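 HIV-1 (IIIB or RT-variant strain) infection of human MT-2 T-cells. Protection of the infected cells was read out by the MTT colorimetric method.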

MT2 [3] = assay: Cytotoxicity against human MT2 cells infected with HIV1 harboring reverse transcriptase Y181C mutation by MTT assay; format: cell-based
MT2 [4] = assay: Cytotoxicity against human MT2 cells infected with HIV1 harboring reverse transcriptase K103N/Y181C mutation by MTT assay; format: cell-based
[5] = tested on: Human immunodeficiency virus 1; assay: Antiviral activity against HIV1 reverse transcriptase Y181C mutant infected in human MT2 cells assessed as inhibition of viral replication by MTT assay; format: functional, organism-based; settings: Human immunodeficiency virus 1, MT2; procedure, shortened: as §2
[6] = tested on: Human immunodeficiency virus 1; assay: Antiviral activity against HIV1 reverse transcriptase K103N/Y181C double mutant infected in human MT2 cells assessed as inhibition of viral replication by MTT assay; format: functional, organism-based; settings: Human immunodeficiency virus 1, MT2; procedure, shortened: as §2
[7] = as §1; format: cell-based; settings: MT2 cells

With `Fc1cccc(F)c1Cc1cnc(Nc2ccc(COc3ccncc3)c(Cl)c2)o1` the CC50 (MT2 [1]) was 3.8 µM and the EC50 [2] was 0.03 µM.

Molecule `[O-][n+]1ccc(OCc2ccc(Nc3ncc(Cc4c(F)cccc4F)o3)cc2Cl)cc1` has a CC50 (MT2 [1]) of 1.7 µM, an EC50 [2] of 0.011 µM and a CC50 (MT2 [3]) of 2.7 µM. For the same molecule, the CC50 (MT2 [4]) was 2.1 µM.

For `N#Cc1ccc(Nc2ncc(Cc3c(F)cccc3F)o2)cc1Cl`, the EC50 [2] was 0.006 µM.

`Clc1cccc(Cl)c1Cc1nnc(Nc2ccc(COCc3ccccn3)cc2)o1` gave a CC50 (MT2 [1]) greater than 100 µM and an EC50 [2] of 5 µM.

`Clc1cccc(Cl)c1Cc1nnc(Nc2ccc(COCc3ccco3)cc2)o1` gave a CC50 (MT2 [1]) of 12 µM and an EC50 [2] of 2.8 µM.

In the case of `OCc1ccc(Nc2ncc(Cc3c(F)cccc3F)o2)cc1Cl`, the CC50 (MT2 [1]) is reported as 90 µM and the EC50 [2] is reported as 0.26 µM.

Work on `Clc1cccc(Cl)c1Cc1nnc(Nc2ccc(COCc3ccccc3)cc2)o1` yielded a CC50 (MT2 [1]) of 84 µM.

In the case of `Fc1cccc(F)c1Cc1cnc(Nc2ccc(Oc3ccncc3)c(Cl)c2)o1`, the CC50 (MT2 [1]) is reported as 21 µM, the EC50 [2] is reported as 0.12 µM and the EC50 [5] is reported as 2.3 µM. It also gave a CC50 (MT2 [3]) of 17 µM, an EC50 [6] of 7.2 µM and a CC50 (MT2 [4]) of 17 µM.

Work on `Clc1cccc(Cl)c1Cc1nnc(Nc2ccc(COCc3cccnc3)cc2)o1` yielded a CC50 (MT2 [1]) of 81 µM and an EC50 [2] of 4.6 µM.

Molecule `Clc1cccc(Cl)c1Cc1nnc(Nc2ccc(COCc3ccncc3)cc2)o1` has a CC50 (MT2 [1]) of 81 µM and an EC50 [2] of 1.6 µM.

`CSCc1ccc(Nc2ncc(Cc3c(F)cccc3F)o2)cc1` gave a CC50 (MT2 [1]) greater than 100 µM and an EC50 [2] of 1.2 µM.

`OCCc1ccc(Nc2ncc(Cc3c(F)cccc3F)o2)cc1` gave a CC50 (MT2 [1]) of 35 µM and an EC50 [2] of 2.7 µM.

`Fc1cccc(F)c1Cc1cnc(Nc2ccc(CCOc3ccncc3)cc2)o1` gave a CC50 (MT2 [1]) of 11 µM and an EC50 [2] of 1.1 µM.

Molecule `O=c1ccn(CCOc2ccc(Nc3ncc(Cc4c(F)cccc4F)o3)cc2)c(=O)[nH]1` has a CC50 (MT2 [1]) of 73 µM and an EC50 [2] of 25 µM.

`COCc1ccc(Nc2nnc(Cc3c(Cl)cccc3Cl)o2)cc1` gave a CC50 (MT2 [1]) of 100 µM and an EC50 [2] of 4.3 µM.

Work on `O=c1ncccn1SCCc1ccc(Nc2ncc(Cc3c(F)cccc3F)o2)cc1` yielded a CC50 (MT2 [1]) greater than 100 µM and an EC50 [2] of 13 µM.

For `Fc1cccc(F)c1Cc1cnc(Nc2ccc(COc3ccncc3)cc2)o1`, the CC50 (MT2 [1]) was greater than 100 µM and the EC50 [2] was 0.4 µM.

For `Fc1cccc(F)c1Cc1cnc(Nc2ccc(Oc3ccncc3)cc2)o1`, the CC50 (MT2 [1]) was 21 µM, the EC50 [2] was 0.19 µM and the EC50 [5] was 5 µM. It also gave a CC50 (MT2 [3]) of 17 µM, an EC50 [6] of 12 µM and a CC50 (MT2 [4]) of 17 µM.

`Fc1cccc(F)c1Cc1cnc(Nc2ccc(Oc3cccnc3)cc2)o1` showed a CC50 (MT2 [1]) of 22 µM and an EC50 [2] of 0.31 µM.

With `OCc1ccc(Nc2ncc(Cc3c(F)cccc3F)o2)cc1` the CC50 (MT2 [1]) was greater than 100 µM and the EC50 [2] was 3.8 µM.

Work on `COCc1ccc(Nc2ncc(Cc3c(Cl)cccc3Cl)o2)cc1` yielded a CC50 (MT2 [1]) of 8.1 µM and an EC50 [2] of 1.2 µM.

`Clc1cccc(Cl)c1Cc1nnc(Nc2ccc(COCc3ccoc3)cc2)o1` gave a CC50 (MT2 [1]) of 21 µM.

`Clc1cccc(Cl)c1Cc1nnc(Nc2ccc(COCc3ccsc3)cc2)o1` showed a CC50 (MT2 [1]) greater than 100 µM.

Work on `COCc1ccc(Nc2ncc(Cc3c(F)cccc3F)o2)cc1` yielded a CC50 (MT2 [1]) of 32 µM and an EC50 [2] of 2.1 µM.

In the case of `Fc1cccc(F)c1Cc1cnc(Nc2ccc(COCc3ccco3)cc2)o1`, the CC50 (MT2 [1]) is reported as 31 µM and the EC50 [2] is reported as 1.6 µM.

For `Fc1cccc(F)c1Cc1cnc(Nc2ccc(Oc3cccnc3)c(Cl)c2)o1`, the EC50 [5] was 3.2 µM and the EC50 [6] was 4.5 µM.

In the case of `Fc1cccc(F)c1Cc1cnc(Nc2ccc(Oc3cccnc3)c(Br)c2)o1`, the CC50 (MT2 [1]) is reported as 7.5 µM and the EC50 [2] is reported as 0.034 µM.

Molecule `Fc1cccc(F)c1Cc1cnc(Nc2ccc(-c3ccncc3)c(Cl)c2)o1` has a CC50 (MT2 [1]) of 9.3 µM, an EC50 [2] of 0.14 µM and an EC50 [5] of 3.8 µM. For the same molecule, the CC50 (MT2 [3]) was 11 µM, the EC50 [6] was 5.6 µM and the CC50 (MT2 [4]) was 9.1 µM.

For `Fc1cccc(F)c1Cc1cnc(Nc2ccc(-c3cccnc3)c(Cl)c2)o1`, the CC50 (MT2 [1]) was 8.9 µM, the EC50 [2] was 0.073 µM and the EC50 [5] was 6 µM. It also gave a CC50 (MT2 [3]) of 15 µM and a CC50 (MT2 [4]) of 12.5 µM.

`O=C1Nc2ccc(Cl)cc2[C@@](C#CC2CC2)(C(F)(F)F)O1` [EFAVIRENZ] gave a CC50 (MT2 [1]) greater than 0.1 µM, a CC50 (MT2 [3]) greater than 0.1 µM and a CC50 (MT2 [4]) greater than 0.1 µM.

`Cc1cc(C#N)cc(C)c1Oc1nc(Nc2ccc(C#N)cc2)nc(N)c1Br` [ETRAVIRINE] showed a CC50 (MT2 [1]) greater than 0.1 µM, an EC50 [5] of 0.011 µM and a CC50 (MT2 [3]) greater than 0.1 µM. For the same molecule, the CC50 (MT2 [4]) was greater than 0.1 µM.

In the case of `Cc1ccnc2c1NC(=O)c1cccnc1N2C1CC1` [NEVIRAPINE], the CC50 [7] is reported as greater than 100 µM.

Molecule `Cc1cn([C@H]2C=C[C@@H](CO)O2)c(=O)[nH]c1=O` [STAVUDINE] has an EC50 [2] of 1.4 µM, an EC50 [5] of 0.7 µM and an EC50 [6] of 0.5 µM.
